{"data": "Published values from different studies", "target": "Tyrosine-protein kinase Fgr (FGR, Homo sapiens, UniProt P09769)", "note": "Protocols differ between the studies behind these lines."}
{"Compound": "O=C(Nc1cccnn1)N1CCC(=Cc2cccc(Oc3ccc(C(F)(F)F)cn3)c2)CC1", "observed": "cell-free assay", "technique": "competition with immobilised ligand", "concentration": "1 µM", "endpoint": "remaining binding", "value": "63%"}
{"Compound": "CC(C)(C)c1nc2c(s1)c1nc(N)ncc1c1ccc(NS(=O)(=O)c3c(F)cccc3F)c(F)c12", "observed": "enzyme activity", "action": "inhibitor", "technique": "radiometric", "concentration": "1 µM", "endpoint": "remaining activity", "value": "91%"}
{"Compound": "O=C(O)c1cc(-c2ccc(C3CCNCC3)cc2)c2ccc(-c3ccc(C(F)(F)F)cc3)cc2c1", "observed": "cell-free assay", "technique": "competition with immobilised ligand", "concentration": "1 µM", "endpoint": "remaining binding", "value": "100%"}
{"Compound": "CNC(=O)c1cc2c(Oc3ccc(NC(=O)C4(C(=O)Nc5ccc(F)cc5)CC4)cc3)ccnc2cc1OC", "observed": "enzyme activity", "action": "inhibitor", "technique": "radiometric", "concentration": "1 µM", "endpoint": "inhibition", "value": "79%"}
{"Compound": "CCN(CC)c1ccc(C2=NNC(=O)CC2C)cc1[N+](=O)[O-] (stereo not shown)", "observed": "enzyme activity", "action": "inhibitor", "concentration": "10 µM", "endpoint": "remaining activity", "value": "85%"}
{"Compound": "Cc1ccc(C(=O)NCc2ccsc2)cc1C#Cc1cn(C(C)C)c2ncnc(N)c12", "observed": "enzyme activity", "action": "inhibitor", "concentration": "1 µM", "endpoint": "activity vs control", "value": "2%"}
{"Compound": "Cc1ccc(Nc2nccc(N(C)c3ccc4c(C)n(C)nc4c3)n2)cc1S(N)(=O)=O", "observed": "cell-free assay", "concentration": "0.5 µM", "endpoint": "remaining signal", "value": "35.8%"}
{"Compound": "CC(C)(O)c1cncc(-c2nc3ccc(F)cc3n2C2CC2)c1", "observed": "cell-free assay", "technique": "competition with immobilised ligand", "concentration": "1 µM", "endpoint": "remaining binding", "value": "100%"}
{"Compound": "CN1CCC2(CC1)NC(=O)c1c(c3ccc(Cl)c(Cl)c3n1C)C2C#N (racemic)", "observed": "thermal stability", "technique": "DSF", "concentration": "10 µM", "endpoint": "ΔTm", "value": "0.1 °C"}
{"Compound": "Cc1ccc(NC(=O)c2ccc(C)c(C(F)(F)F)c2)cc1C#Cc1nn(C2CCC(O)CC2)c2ncnc(N)c12 (stereo not shown)", "observed": "cell-free assay", "concentration": "10 µM", "endpoint": "remaining signal", "value": "2%"}
{"Compound": "N#CCCc1ccc2c(c1)-c1[nH]c3ccc([N+](=O)[O-])cc3c1CC(=O)N2", "observed": "cell-free assay", "concentration": "0.5 µM", "endpoint": "remaining signal", "value": "31%"}
{"Compound": "CNC(=O)c1cc(Oc2ccc(NC(=O)Nc3ccc(Cl)c(C(F)(F)F)c3)cc2)ccn1", "observed": "enzyme activity", "action": "inhibitor", "concentration": "10 µM", "endpoint": "inhibition", "value": "39%"}
{"Compound": "COc1cc(Cl)c(C(=O)N[C@@H](CN[C@H]2CC[C@@H](N)CC2)Cc2ccc(C#N)cc2)cc1-c1ccc(CN[C@H](C)c2ccc(C)cc2)o1", "observed": "enzyme activity", "action": "inhibitor", "concentration": "1 µM", "endpoint": "remaining activity", "value": "87%"}
{"Compound": "Cn1c2c(c3ccc(Cl)c(Cl)c31)C(C#N)C(C)(C)NC2=O (stereo not shown)", "observed": "thermal stability", "technique": "DSF", "concentration": "10 µM", "endpoint": "ΔTm", "value": "0.1 °C"}
{"Compound": "CN(c1ccnc(CNc2nc(Nc3ccc4c(c3)CC(=O)N4)ncc2C(F)(F)F)n1)S(C)(=O)=O", "observed": "cell-free assay", "technique": "competition with immobilised ligand", "concentration": "1 µM", "endpoint": "remaining binding", "value": "58%"}
{"Compound": "CCN(CC)CCNC(=O)c1c(C)[nH]c(/C=C2\\C(=O)Nc3ccc(F)cc32)c1C", "observed": "enzyme activity", "action": "inhibitor", "concentration": "0.3 µM", "endpoint": "inhibition", "value": "77%"}
{"Compound": "NS(=O)(=O)c1cc(NC(=O)Cc2ccccc2)ccc1Oc1cccc(Cl)c1", "observed": "cell-free assay", "technique": "competition with immobilised ligand", "concentration": "1 µM", "endpoint": "remaining binding", "value": "100%"}
{"Compound": "Cn1c2c(c3ccc(Cl)c(Cl)c31)C(C#N)C1(CCOCC1)NC2=O (stereo not shown)", "observed": "thermal stability", "technique": "DSF", "concentration": "10 µM", "endpoint": "ΔTm", "value": "0 °C"}
{"Compound": "C[C@H](NC(=O)c1cnc2n1[C@](C)(Cc1ccc(C#N)cc1)C(=O)N2c1cc(Cl)c(F)c(Cl)c1)C(=O)NC1(c2ccccn2)CC1", "observed": "cell-free assay", "technique": "competition with immobilised ligand", "concentration": "1 µM", "endpoint": "remaining binding", "value": "100%"}
{"Compound": "Cn1c2c(Cl)c(Cl)ccc2c2cc[nH]c(=O)c21", "observed": "thermal stability", "technique": "DSF", "concentration": "10 µM", "endpoint": "ΔTm", "value": "-0.4 °C"}
{"Compound": "COc1cc(-c2cn(C3CCc4c(F)cccc4N(CC(F)(F)F)C3=O)nn2)ccc1-n1cnc(C)c1 (stereo not shown)", "observed": "cell-free assay", "technique": "competition with immobilised ligand", "concentration": "1 µM", "endpoint": "remaining binding", "value": "100%"}
{"Compound": "Cn1c2c(c3ccc(Cl)c(Cl)c31)C(C#N)C1(CCCC1)NC2=O (stereo not shown)", "observed": "thermal stability", "technique": "DSF", "concentration": "10 µM", "endpoint": "ΔTm", "value": "-0.2 °C"}
{"Compound": "COc1cc2ncnc(Nc3ccc(Oc4ccccc4)c(C)c3C)c2cc1OC", "observed": "enzyme activity", "action": "inhibitor", "concentration": "1 µM", "endpoint": "inhibition", "value": "93%"}
{"Compound": "CS(=O)(=O)c1cc(C2(NC(=O)c3cncc4c3cnn4-c3ccc(F)cc3)CC2)ccn1", "observed": "cell-free assay", "technique": "competition with immobilised ligand", "concentration": "1 µM", "endpoint": "remaining binding", "value": "100%"}
{"Compound": "CCC1(CC)NC(=O)c2c(c3ccc(Cl)c(Cl)c3n2C)C1C#N (stereo not shown)", "observed": "thermal stability", "technique": "DSF", "concentration": "10 µM", "endpoint": "ΔTm", "value": "0 °C"}
{"Compound": "CC(C)(O)[C@H]1CC[C@H](Nc2ccc3ncc(-c4cccc(C(F)(F)F)c4)n3n2)CC1", "observed": "enzyme activity", "action": "inhibitor", "concentration": "1 µM", "endpoint": "remaining activity", "value": "36.8%"}
{"Compound": "O=C1Nc2ccc(Cl)cc2C1=Cc1cc(Cl)c(O)c(Cl)c1", "observed": "cell-free assay", "concentration": "0.5 µM", "endpoint": "remaining signal", "value": "84.8%"}
{"Compound": "Cc1sc(C(=O)NC2COC2)cc1-n1cc(NC(=O)Nc2c(F)cccc2Cl)cn1", "observed": "enzyme activity", "action": "inhibitor", "concentration": "10 µM", "endpoint": "remaining activity", "value": "80.2%"}
